Laboratory results: ChEMBL document CHEMBL1687776, “Origin and molecular evolution of the determinant of methicillin resistance in staphylococci” (2010)
≈ marks a conversion by molar mass, not a printed value.

What was measured:
Staphylococcus vitulinus [1] = assay: Antibacterial activity against methicillin-resistant mecA-positive Staphylococcus vitulinus SVMP03 by agar dilution method; format: functional; settings: Mammaliicoccus vitulinus
Procedure, shortened: (§1)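 MIC by agar dilution on Mueller-Hinton agar per CLSI guidance; resistance judged against CLSI breakpoints. Strains were animal or food isolates (type strains for S. sciuri subspecies), typed by hsp60 and/or sodA sequencing; mecA homologue carriage checked by PCR with degenerate primers. Agents tested: oxacillin, ampicillin, ceftizoxime, ceftriaxone, cefoxitin.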

Staphylococcus vitulinus [2] = assay: Antibacterial activity against methicillin-resistant mecA-positive Staphylococcus vitulinus SVMP04 by agar dilution method; format: functional; settings: Mammaliicoccus vitulinus; procedure, shortened: as §1
Staphylococcus vitulinus [3] = assay: Antibacterial activity against methicillin-resistant mecA-positive Staphylococcus vitulinus SVMP05 by agar dilution method; format: functional; settings: Mammaliicoccus vitulinus; procedure, shortened: as §1
Staphylococcus vitulinus [4] = assay: Antibacterial activity against methicillin-resistant mecA-positive Staphylococcus vitulinus SVMP06 by agar dilution method; format: functional; settings: Mammaliicoccus vitulinus; procedure, shortened: as §1
Staphylococcus vitulinus [5] = assay: Antibacterial activity against mecA-negative Staphylococcus vitulinus SVMN01 (ATCC 51145T) by agar dilution method; format: functional; settings: Mammaliicoccus vitulinus
Procedure, shortened: (§2)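 MIC by agar dilution on Mueller-Hinton agar following CLSI guidelines. Resistance was assigned using CLSI breakpoints. Agents tested were oxacillin, ampicillin, ceftizoxime, ceftriaxone and cefoxitin. Strains were from animal or food sources and identified by hsp60 and/or sodA sequencing. mecA absence was assessed by PCR with degenerate primers for mecA and its homologues.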

Staphylococcus vitulinus [6] = assay: Antibacterial activity against mecA-negative Staphylococcus vitulinus SVMN02 by agar dilution method; format: functional; settings: Mammaliicoccus vitulinus; procedure, shortened: as §1
Staphylococcus vitulinus [7] = assay: Antibacterial activity against mecA-negative Staphylococcus vitulinus SVMN03 by agar dilution method; format: functional; settings: Mammaliicoccus vitulinus; procedure, shortened: as §2
Staphylococcus vitulinus [8] = assay: Antibacterial activity against mecA-negative Staphylococcus vitulinus SVMN04 by agar dilution method; format: functional; settings: Mammaliicoccus vitulinus; procedure, shortened: as §1
Staphylococcus vitulinus [9] = assay: Antibacterial activity against mecA-negative Staphylococcus vitulinus SVMN05 by agar dilution method; format: functional; settings: Mammaliicoccus vitulinus; procedure, shortened: as §1
Staphylococcus vitulinus [10] = assay: Antibacterial activity against mecA-negative Staphylococcus vitulinus SVMN06 by agar dilution method; format: functional; settings: Mammaliicoccus vitulinus; procedure, shortened: as §1
Staphylococcus vitulinus [11] = assay: Antibacterial activity against mecA-negative Staphylococcus vitulinus SVMN07 by agar dilution method; format: functional; settings: Mammaliicoccus vitulinus; procedure, shortened: as §1
Staphylococcus vitulinus [12] = assay: Antibacterial activity against mecA-negative Staphylococcus vitulinus SVMN08 by agar dilution method; format: functional; settings: Mammaliicoccus vitulinus; procedure, shortened: as §2
Staphylococcus vitulinus [13] = assay: Antibacterial activity against mecA-negative Staphylococcus vitulinus SVMN09 by agar dilution method; format: functional; settings: Mammaliicoccus vitulinus; procedure, shortened: as §1
Staphylococcus vitulinus [14] = assay: Antibacterial activity against mecA-negative Staphylococcus vitulinus SVMN10 by agar dilution method; format: functional; settings: Mammaliicoccus vitulinus; procedure, shortened: as §2
Staphylococcus vitulinus [15] = assay: Antibacterial activity against mecA-negative Staphylococcus vitulinus SVMN11 by agar dilution method; format: functional; settings: Mammaliicoccus vitulinus; procedure, shortened: as §1
Staphylococcus vitulinus [16] = assay: Antibacterial activity against mecA-negative Staphylococcus vitulinus SVMN12 by agar dilution method; format: functional; settings: Mammaliicoccus vitulinus; procedure, shortened: as §1
Staphylococcus vitulinus [17] = assay: Antibacterial activity against mecA-negative Staphylococcus vitulinus SVMN13 by agar dilution method; format: functional; settings: Mammaliicoccus vitulinus; procedure, shortened: as §2
Staphylococcus vitulinus [18] = assay: Antibacterial activity against mecA-negative Staphylococcus vitulinus SVMN14 by agar dilution method; format: functional; settings: Mammaliicoccus vitulinus; procedure, shortened: as §1
Mammaliicoccus lentus = assay: Antibacterial activity against mecA-negative Staphylococcus lentus ATCC 29070T by agar dilution method; format: functional; procedure, shortened: as §2
[19] = test system: Staphylococcus fleurettii; assay: Antibacterial activity against methicillin-resistant mecA-positive Staphylococcus fleurettii SFMP01(CCUG 43834T) by agar dilution method; format: functional; settings: Mammaliicoccus fleurettii; procedure, shortened: as §1
[20] = test system: Staphylococcus fleurettii; assay: Antibacterial activity against methicillin-resistant mecA-positive Staphylococcus fleurettii SFMP02 by agar dilution method; format: functional; settings: Mammaliicoccus fleurettii; procedure, shortened: as §1
[21] = test system: Staphylococcus fleurettii; assay: Antibacterial activity against methicillin-resistant mecA-positive Staphylococcus fleurettii SFMP03 by agar dilution method; format: functional; settings: Mammaliicoccus fleurettii; procedure, shortened: as §1
[22] = test system: Staphylococcus fleurettii; assay: Antibacterial activity against methicillin-resistant mecA-positive Staphylococcus fleurettii SFMP04 by agar dilution method; format: functional; settings: Mammaliicoccus fleurettii; procedure, shortened: as §1
[23] = test system: Staphylococcus fleurettii; assay: Antibacterial activity against methicillin-resistant mecA-positive Staphylococcus fleurettii SFMP05 by agar dilution method; format: functional; settings: Mammaliicoccus fleurettii; procedure, shortened: as §1
[24] = test system: Staphylococcus fleurettii; assay: Antibacterial activity against methicillin-resistant mecA-positive Staphylococcus fleurettii SFMP06 by agar dilution method; format: functional; settings: Mammaliicoccus fleurettii; procedure, shortened: as §1
[25] = test system: Staphylococcus fleurettii; assay: Antibacterial activity against methicillin-resistant mecA-positive Staphylococcus fleurettii SFMP07 by agar dilution method; format: functional; settings: Mammaliicoccus fleurettii; procedure, shortened: as §1
[26] = test system: Staphylococcus fleurettii; assay: Antibacterial activity against methicillin-resistant mecA-positive Staphylococcus fleurettii SFMP08 by agar dilution method; format: functional; settings: Mammaliicoccus fleurettii; procedure, shortened: as §1
[27] = test system: Staphylococcus fleurettii; assay: Antibacterial activity against mecA-negative Staphylococcus fleurettii SFMN01 by agar dilution method; format: functional; settings: Mammaliicoccus fleurettii; procedure, shortened: as §2
[28] = test system: Staphylococcus fleurettii; assay: Antibacterial activity against mecA-negative Staphylococcus fleurettii SFMN02 by agar dilution method; format: functional; settings: Mammaliicoccus fleurettii; procedure, shortened: as §2
[29] = Antibacterial activity against methicillin-resistant mecA-positive Staphylococcus sciuri subsp. sciuri ATCC 29062T by agar dilution method; format: functional; settings: Mammaliicoccus sciuri; procedure, shortened: as §1
[30] = Antibacterial activity against methicillin-resistant mecA-positive Staphylococcus sciuri subsp. rodentium ATCC 700061T by agar dilution method; format: functional; settings: Mammaliicoccus sciuri; procedure, shortened: as §1
Staphylococcus vitulinus [31] = assay: Antibacterial activity against methicillin-resistant mecA-positive Staphylococcus vitulinus SVMP01 by agar dilution method; format: functional; settings: Mammaliicoccus vitulinus; procedure, shortened: as §1
Staphylococcus vitulinus [32] = assay: Antibacterial activity against methicillin-resistant mecA-positive Staphylococcus vitulinus SVMP02 by agar dilution method; format: functional; settings: Mammaliicoccus vitulinus; procedure, shortened: as §1
[33] = Antibacterial activity against mecA-positive Staphylococcus sciuri subsp. carnaticus ATCC 700058T by agar dilution method; settings: Mammaliicoccus sciuri

SMILES | MIC (Staphylococcus vitulinus [1]) | MIC (Staphylococcus vitulinus [2]) | MIC (Staphylococcus vitulinus [3]) | MIC (Staphylococcus vitulinus [4]) | MIC (Staphylococcus vitulinus [5]) | MIC (Staphylococcus vitulinus [6]) | MIC (Staphylococcus vitulinus [7]) | MIC (Staphylococcus vitulinus [8]) | MIC (Staphylococcus vitulinus [9]) | MIC (Staphylococcus vitulinus [10]) | MIC (Staphylococcus vitulinus [11]) | MIC (Staphylococcus vitulinus [12]) | MIC (Staphylococcus vitulinus [13]) | MIC (Staphylococcus vitulinus [14]) | MIC (Staphylococcus vitulinus [15]) | MIC (Staphylococcus vitulinus [16]) | MIC (Staphylococcus vitulinus [17]) | MIC (Staphylococcus vitulinus [18]) | MIC (Mammaliicoccus lentus) | MIC [19] | other results
CO/N=C(\C(=O)N[C@@H]1C(=O)N2C(C(=O)O)=CCS[C@H]12)c1csc(N)n1 [CEFTIZOXIME] | 0.5 µg/mL (≈ 1.3 µM) | 0.5 µg/mL (≈ 1.3 µM) | 1 µg/mL (≈ 2.61 µM) | 0.5 µg/mL (≈ 1.3 µM) | 4 µg/mL (≈ 10.4 µM) | 1 µg/mL (≈ 2.61 µM) | 0.25 µg/mL (≈ 0.652 µM) | 0.5 µg/mL (≈ 1.3 µM) | 0.5 µg/mL (≈ 1.3 µM) | 0.5 µg/mL (≈ 1.3 µM) | 0.5 µg/mL (≈ 1.3 µM) | 0.25 µg/mL (≈ 0.652 µM) | 0.5 µg/mL (≈ 1.3 µM) | 0.25 µg/mL (≈ 0.652 µM) | 1 µg/mL (≈ 2.61 µM) | 0.5 µg/mL (≈ 1.3 µM) | 0.25 µg/mL (≈ 0.652 µM) | 0.5 µg/mL (≈ 1.3 µM) | 1 µg/mL (≈ 2.61 µM) | 32 µg/mL (≈ 83.5 µM) | MIC [20]: 32 µg/mL (≈ 83.5 µM); MIC [21]: 128 µg/mL (≈ 334 µM); MIC [22]: 64 µg/mL (≈ 167 µM); MIC [23]: 4 µg/mL (≈ 10.4 µM); MIC [24]: 32 µg/mL (≈ 83.5 µM); MIC [25]: 4 µg/mL (≈ 10.4 µM); MIC [26]: 32 µg/mL (≈ 83.5 µM); MIC [27]: 2 µg/mL (≈ 5.22 µM); MIC [28]: 2 µg/mL (≈ 5.22 µM); MIC [29]: 2 µg/mL (≈ 5.22 µM); MIC [30]: 2 µg/mL (≈ 5.22 µM); MIC (Staphylococcus vitulinus [31]): 0.5 µg/mL (≈ 1.3 µM); MIC (Staphylococcus vitulinus [32]): 0.5 µg/mL (≈ 1.3 µM); MIC [33]: 2 µg/mL (≈ 5.22 µM)
CO/N=C(\C(=O)N[C@@H]1C(=O)N2C(C(=O)O)=C(CSc3nc(=O)c(O)nn3C)CS[C@H]12)c1csc(N)n1 [CEFTRIAXONE] | 4 µg/mL (≈ 7.21 µM) | 2 µg/mL (≈ 3.61 µM) | 4 µg/mL (≈ 7.21 µM) | 2 µg/mL (≈ 3.61 µM) | 8 µg/mL (≈ 14.4 µM) | 4 µg/mL (≈ 7.21 µM) | 1 µg/mL (≈ 1.8 µM) | 2 µg/mL (≈ 3.61 µM) | 1 µg/mL (≈ 1.8 µM) | 4 µg/mL (≈ 7.21 µM) | 2 µg/mL (≈ 3.61 µM) | 0.25 µg/mL (≈ 0.451 µM) | 2 µg/mL (≈ 3.61 µM) | 1 µg/mL (≈ 1.8 µM) | 4 µg/mL (≈ 7.21 µM) | 1 µg/mL (≈ 1.8 µM) | 1 µg/mL (≈ 1.8 µM) | 2 µg/mL (≈ 3.61 µM) | 2 µg/mL (≈ 3.61 µM) | 16 µg/mL (≈ 28.9 µM) | MIC [20]: 16 µg/mL (≈ 28.9 µM); MIC [21]: 64 µg/mL (≈ 115 µM); MIC [22]: 64 µg/mL (≈ 115 µM); MIC [23]: 8 µg/mL (≈ 14.4 µM); MIC [24]: 32 µg/mL (≈ 57.7 µM); MIC [25]: 8 µg/mL (≈ 14.4 µM); MIC [26]: 16 µg/mL (≈ 28.9 µM); MIC [27]: 4 µg/mL (≈ 7.21 µM); MIC [28]: 4 µg/mL (≈ 7.21 µM); MIC [29]: 8 µg/mL (≈ 14.4 µM); MIC [30]: 8 µg/mL (≈ 14.4 µM); MIC (Staphylococcus vitulinus [31]): 4 µg/mL (≈ 7.21 µM); MIC (Staphylococcus vitulinus [32]): 2 µg/mL (≈ 3.61 µM); MIC [33]: 8 µg/mL (≈ 14.4 µM)
